SMILES strings stand for the structures.

For assay [1], the system named is PC-12. Put plainly: Selectivity ratio, ratio of Ki for sigma 2 receptor in rat liver homogenates to Ki for human VAChT expressed in rat PC12 cells. The format is cell-based.
For assay [2], the system named is PC-12. Put plainly: Selectivity ratio, ratio of Ki for sigma 1 receptor in guinea pig brain homogenates to Ki for human VAChT expressed in rat PC12 cells. In kind it is cell-based.
Assay [3] has as its target T1, Vesicular acetylcholine transporter (Homo sapiens, UniProt Q16572).
T1 sequence (Q16572 whole entry): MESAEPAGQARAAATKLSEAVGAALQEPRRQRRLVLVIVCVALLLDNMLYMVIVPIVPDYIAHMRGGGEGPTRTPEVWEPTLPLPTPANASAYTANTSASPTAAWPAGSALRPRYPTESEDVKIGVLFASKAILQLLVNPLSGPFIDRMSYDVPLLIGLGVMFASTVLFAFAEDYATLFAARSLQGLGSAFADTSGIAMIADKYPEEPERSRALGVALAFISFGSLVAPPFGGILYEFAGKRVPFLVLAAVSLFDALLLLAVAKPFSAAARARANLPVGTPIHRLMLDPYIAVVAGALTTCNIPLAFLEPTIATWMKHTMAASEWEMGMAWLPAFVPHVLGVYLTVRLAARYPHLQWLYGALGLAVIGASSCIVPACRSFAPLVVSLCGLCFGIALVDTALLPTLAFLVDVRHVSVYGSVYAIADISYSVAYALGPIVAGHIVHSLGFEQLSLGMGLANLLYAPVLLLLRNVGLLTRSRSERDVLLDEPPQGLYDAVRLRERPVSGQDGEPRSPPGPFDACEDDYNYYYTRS
Briefly: Displacement of (-)-[3H]vesamicol from human VAChT expressed in rat PC12 cell membrane after 20 hrs. The format is cell membranes, PC-12.

Assay [4] can be described thus: Displacement of [3H]DTG from sigma 2 receptor in rat liver membrane homogenates after 120 mins by scintillation counting analysis. The format is cell membranes. The method in brief:
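Rat liver membrane homogenate (~300 µg protein) with ~5 nM [3H]DTG plus 1 µM (+)-pentazocine to block sigma-1 sites, 120 min at room temperature, pH 7.4 Tris buffer. Nonspecific binding taken with 10 µM haloperidol. Filtration and scintillation counting.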

Assay [5] has as its target Sigma non-opioid intracellular receptor 1 (Cavia porcellus, UniProt Q60492). Put plainly: Displacement of (+)- [3H]pentazocine from sigma 1 receptor expressed in guinea pig brain membrane homogenates by scintillation counting analysis. In kind it is cell membranes.
The mark [6] stands for this setting: tested as the 11C-labelled form.

Chain of Sigma non-opioid intracellular receptor 1 (Q60492 whole entry): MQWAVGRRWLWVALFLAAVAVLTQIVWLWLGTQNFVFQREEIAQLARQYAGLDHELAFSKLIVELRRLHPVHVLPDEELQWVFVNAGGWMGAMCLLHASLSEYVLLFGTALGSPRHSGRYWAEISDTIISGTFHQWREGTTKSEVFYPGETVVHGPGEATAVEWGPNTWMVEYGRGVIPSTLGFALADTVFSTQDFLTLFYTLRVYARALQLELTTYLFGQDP

For `CNc1ccc(C(=O)C2CCN([C@H]3Cc4ccccc4C[C@@H]3O)CC2)cc1`, the Ratio Ki in the assay on PC-12 [1] (setting [6]) came out at 14700; in the assay on PC-12 [2] (setting [6]), 1270.
For the molecule `O=C(c1cccs1)C1CCN([C@@H]2Cc3ccccc3C[C@H]2O)CC1` (racemic), the Ki (usually the equilibrium dissociation constant of an inhibitor or competing ligand from its target) in assay [3] was 0.005 µM.
Regarding `O=C(c1ccccc1)C1CCN([C@@H]2Cc3ccccc3C[C@H]2O)CC1` (racemic), the Ki in assay [4] amounted to 0.32 µM. The Ratio Ki in the assay with PC-12 [1] is 74; in the assay with PC-12 [2] it was 51.
In the case of `Nc1cccc2c1C[C@@H](N1CCC(C(=O)c3cccnc3)CC1)[C@H](O)C2` (racemic), the Ki in assay [4] turned out to be 5.08 µM; in assay [5], 20.3 µM; in assay [3], 0.118 µM. For the same molecule, the Ratio Ki in the assay with PC-12 [1] came to 43; with PC-12 [2], 170.
For `O=C(c1cncc(F)c1)C1CCN([C@@H]2Cc3ccccc3C[C@H]2O)CC1` (racemic), the Ki was 1.69 µM in assay [4] and 0.709 µM in assay [5]. Besides, the Ratio Ki came out at 170 with PC-12 [1] and 70 with PC-12 [2].
For `Cn1ccc(C(=O)C2CCN([C@@H]3Cc4ccccc4C[C@H]3O)CC2)cc1=O` (racemic), the Ki in assay [4] is 2.12 µM; in assay [5], 3.35 µM. The figures for the Ratio Ki in the assay with PC-12 [1] and in the assay on PC-12 [2] were 32 and 51, respectively.
Regarding `Cn1c(C(=O)C2CCN([C@@H]3Cc4ccccc4C[C@H]3O)CC2)cccc1=O` (racemic), the Ki in assay [4] amounted to 3.34 µM; in assay [5], 2.16 µM. Besides, the Ratio Ki in the assay on PC-12 [1] turned out to be 18; in the assay with PC-12 [2] it was 12.
On the same counts, the results for `O=C(c1ccc(F)nc1)C1CCN([C@@H]2Cc3ccccc3C[C@H]2O)CC1` (racemic) are 1.75 µM, 0.682 µM, 67 and 26.
As for `O=C(c1cccnc1F)C1CCN([C@@H]2Cc3ccccc3C[C@H]2O)CC1` (racemic), the figures for the Ki in assay [4] and in assay [5] were 3.53 µM and 1.3 µM, respectively. The Ratio Ki with PC-12 [1] worked out at 280.
Turning to `CN(C)c1ccc(C(=O)C2CCN([C@@H]3Cc4ccccc4C[C@H]3O)CC2)cc1` (racemic), the inhibitory constant (Ki) in assay [4] came to 4.08 µM; in assay [5], 0.0409 µM. For the same molecule, the Ratio Ki was determined as 4400 in the assay with PC-12 [1] and 44 in the assay on PC-12 [2].
`CNc1ccc(C(=O)C2CCN([C@@H]3Cc4ccccc4C[C@H]3O)CC2)cc1` (racemic): the Ki came to 6.18 µM in assay [4] and 0.305 µM in assay [5]. Also, the Ratio Ki in the assay with PC-12 [1] was 2000; with PC-12 [2], 100.
For `O=C(c1ccc(OCCF)nc1)C1CCN([C@@H]2Cc3ccccc3C[C@H]2O)CC1` (racemic), in that order: 1.86 µM, 2.12 µM, 49 and 56.
As to `O=C(c1ncccc1OCCF)C1CCN([C@@H]2Cc3ccccc3C[C@H]2O)CC1` (racemic), the Ki in assay [4] was 0.303 µM; in assay [5] it was 20 µM. The Ratio Ki with PC-12 [1] is 4; in the assay on PC-12 [2], 260.
Consider `Cn1cccc1C(=O)C1CCN([C@@H]2Cc3c(N)cccc3C[C@H]2O)CC1` (racemic), for which the figures for the Ki in assay [4] and in assay [5] were 6.99 µM and 7.66 µM, respectively. For the same molecule, the Ratio Ki came out at 180 in the assay with PC-12 [1] and 200 with PC-12 [2].
`Cc1ccc(C(=O)C2CCN([C@@H]3Cc4c(N)cccc4C[C@H]3O)CC2)cn1` (racemic): the Ki amounted to 27.5 µM in assay [4] and 0.048 µM in assay [3].
With `COc1ccc(C(=O)C2CCN([C@@H]3Cc4c(N)cccc4C[C@H]3O)CC2)cn1` (racemic), the results for the Ki in assay [4], in assay [5] and in assay [3] were 10.8 µM, 5.68 µM and 0.0233 µM, respectively. The Ratio Ki was 220 in the assay on PC-12 [1] and 120 in the assay on PC-12 [2].
In the case of `Cn1cccc1C(=O)C1CCN([C@@H]2Cc3cccc(N)c3C[C@H]2O)CC1` (racemic), the Ki turned out to be 11.4 µM in assay [4] and 9.24 µM in assay [5]. The Ratio Ki in the assay with PC-12 [1] is 4.9; in the assay with PC-12 [2], 4.
As to `Cn1cccc1C(=O)C1CCN([C@@H]2Cc3ccccc3C[C@H]2O)CC1` (racemic), the values for the Ki in assay [4] and in assay [5] were 2.55 µM and 1.3 µM, respectively. Moreover, the Ratio Ki in the assay with PC-12 [1] was 140; in the assay on PC-12 [2], 71.
In the case of `Cn1ccc(C(=O)C2CCN([C@@H]3Cc4ccccc4C[C@H]3O)CC2)c1` (racemic), the Ki in assay [4] was determined as 7.71 µM; in assay [5] it was 3.04 µM.
For `O=C(c1cccnc1)C1CCN([C@@H]2Cc3ccccc3C[C@H]2O)CC1` (racemic), the inhibition constant Ki in assay [4] amounted to 3.03 µM; in assay [5], 12.9 µM. Also, the figures for the Ratio Ki with PC-12 [1] and in the assay on PC-12 [2] were 130 and 540, respectively.
With `Cc1ccc(C(=O)C2CCN([C@@H]3Cc4ccccc4C[C@H]3O)CC2)cn1` (racemic), the Ki in assay [4] stood at 3.77 µM; in assay [5], 2.12 µM.
In the case of `COc1ccc(C(=O)C2CCN([C@@H]3Cc4ccccc4C[C@H]3O)CC2)cn1` (racemic), the figures for the Ki in assay [4], in assay [5] and in assay [3] were 2.57 µM, 0.986 µM and 0.00836 µM, respectively.
Consider `COc1cccnc1C(=O)C1CCN([C@@H]2Cc3ccccc3C[C@H]2O)CC1` (racemic), for which the Ki in assay [4] was 1.56 µM; in assay [5], 21 µM. For the same molecule, the figures for the Ratio Ki with PC-12 [1] and in the assay with PC-12 [2] were 13 and 170, respectively.
With `Nc1ccc(C(=O)C2CCN([C@@H]3Cc4ccccc4C[C@H]3O)CC2)cc1` (racemic), the affinity in assay [3] (pc-12) corresponds to a Ki of 0.00168 µM. That is a single-digit nanomolar value.
`O=C(c1ccc(F)cc1)C1CCN([C@@H]2Cc3ccccc3C[C@H]2O)CC1` (relative stereo) returned a Ki in assay [4] of 0.251 µM. In other words, the sub-micromolar range.
Take `CNc1ccc(C(=O)C2CCN(C3Cc4ccccc4CC3O)CC2)cc1` (single isomer, unassigned; (+)): the Ki in assay [4] came out at 7.77 µM; in assay [5] it was 1.17 µM; in assay [3], 0.019 µM. Further, the Ratio Ki worked out at 408 with PC-12 [1] and 61.5 in the assay with PC-12 [2].

The values above are taken from ChEMBL document CHEMBL2406932, “Heteroaromatic and aniline derivatives of piperidines as potent ligands for vesicular acetylcholine transporter” (J Med Chem, 2013).
